This is a sample that favours compounds with a hit; in the whole collection about 1.8% have one here.
CHRM4 agonist = human M4 muscarinic receptor agonists, primary screen, CHO-K1 cells, Fluo-8 calcium fluorescence; Muscarinic acetylcholine receptor M4 (Homo sapiens), P08173; CHO-K1 hM4/Gqi5; vehicle 0%, full acetylcholine response 100%; activation, % at 3 µM; 360,000 compounds, 0.14% hits; AID 624127, 2012;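 active = activation above the run mean over all test wells plus 3 SD, cut at about 32% in these data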;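 also: peak over basal fluorescence ratio per well then scaled between controls; 0% = DMSO wells and 100% = acetylcholine at EC100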
M5 PAM = human M5 muscarinic receptor positive allosteric modulators, primary screen, CHO-K1 cells, Fluo-8 calcium fluorescence | 360,000 compounds, 0.3% hits | CHO-K1 hM5, ACh EC20 PAM; 0% = ACh EC20, 100% = ACh EC100 | AID 624038, 2012 | activation, % at 3 µM;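 active = activation above the run cutoff, the mean activation of all test compounds plus 3 SD, cut at about 18% in these data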
Target sequence (P08912 whole entry, looked up): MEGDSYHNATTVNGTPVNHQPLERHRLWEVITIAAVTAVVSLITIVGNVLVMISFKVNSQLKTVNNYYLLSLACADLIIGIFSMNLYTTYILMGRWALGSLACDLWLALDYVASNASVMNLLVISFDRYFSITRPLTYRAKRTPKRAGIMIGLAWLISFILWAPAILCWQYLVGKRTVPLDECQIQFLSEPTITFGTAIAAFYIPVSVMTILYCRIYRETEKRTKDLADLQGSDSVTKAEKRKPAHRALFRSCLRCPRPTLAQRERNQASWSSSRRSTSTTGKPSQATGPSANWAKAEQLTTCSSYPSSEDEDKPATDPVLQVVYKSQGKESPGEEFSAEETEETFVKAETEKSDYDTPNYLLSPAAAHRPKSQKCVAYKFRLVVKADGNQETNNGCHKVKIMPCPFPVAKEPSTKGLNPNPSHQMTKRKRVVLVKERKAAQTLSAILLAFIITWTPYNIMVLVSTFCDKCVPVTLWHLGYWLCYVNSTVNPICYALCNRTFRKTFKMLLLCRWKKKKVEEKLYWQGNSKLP
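Assay system – human M5 receptor in CHO-K1 cells · Read-out – % activation, ACh-normalized · Technique – Fluo-8 calcium fluorescence · Dosing – single-point, 3 µM nominal · Incubation – Fluo-8 loading 80 min at 37 °C plus 30 min room temperature · Repeats – singlicate, one well per test compound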
CHRM4 PAM = human M4 muscarinic receptor positive allosteric modulators, primary screen, CHO-K1 cells, Fluo-8 calcium fluorescence | Muscarinic acetylcholine receptor M4 (Homo sapiens), P08173 | CHO-K1 hM4/Gqi5, ACh EC20; 0% = ACh EC20, 100% = maximal ACh | activation, % at 3 µM | 360,000 compounds, 0.4% hits;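 active = activation above its plate's cutoff, the mean activation of sample wells plus 3 SD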
CHRM4 antagonist = human M4 muscarinic receptor antagonists, primary screen, CHO cells, Fluo-8 calcium fluorescence. Muscarinic acetylcholine receptor M4 (Homo sapiens), P08173. CHO-hM4 cells, ACh EC80. inhibition, % at 3 µM. 360,000 compounds, 0.73% hits. AID 624125, 2012;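 active = inhibition above its plate's cutoff, the mean inhibition of sample wells plus 3 SD, cut at about 27% in these data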;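 also: 0% = acetylcholine EC80 with DMSO and 100% = DMSO without agonist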
CHRM5 antagonist = human M5 muscarinic receptor antagonists, primary screen, CHO cells, Fluo-8 calcium fluorescence; CHO-hM5 cells, ACh EC80; inhibition, % at 3 µM; 360,000 compounds, 0.59% hits; AID 624040, 2012;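 active = inhibition above a per-plate cutoff, the mean of that plate's test compounds plus 3 SD, cut at about 27% in these data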;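 also: 0% = acetylcholine EC80 with DMSO and 100% = DMSO without agonist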
M5 ag = human M5 muscarinic receptor agonists, primary screen, CHO-K1 cells, Fluo-8 calcium fluorescence; AID 624037, 2012; activation, % at 3 µM; Muscarinic acetylcholine receptor M5 (Homo sapiens), P08912; CHO-K1 hM5 cells; 0% DMSO wells, 100% maximal acetylcholine response; 360,000 compounds, 0.19% hits;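 active = activation above the run's mean over test compounds plus 3 SD, cut at about 23% in these data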;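 also: signal is peak over basal fluorescence ratio across the kinetic read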
* marks the source's active call; other numbers are inactive results.

SMILES	CHRM4 agonist	M5 PAM	CHRM4 PAM	CHRM4 antagonist	CHRM5 antagonist	M5 ag
Cc1[nH]nc(-c2cccnc2)c1N=NN(C)C	1.2	2.9	4.3	-2.6	8.7	0.9
CCCCCCCCCCCCCCCC[N+](C)(C)CCl	2.3	-44.7	-10.2	35.4*	29.5*	-10.7
COc1ccc(CNC(=O)CN(Cc2ccccc2)C(=O)CCC(=O)Nc2nccs2)cc1	4.9	-0.9	-4.1	13.1	1.8	-1.5
O=C1N[C@@H](Cc2c[nH]c3ccccc23)COC(=O)[C@@H](Cc2ccc(F)cc2)C/C=C\C[C@H]1CC(=O)N(CCO)Cc1ccccc1	10.6	-15.8	5.4	28.3*	22.1	1.2
COc1ccc(OC)c(/C=C2/Sc3ccccc3C2=O)c1	27.4	-23.3	-5.1	18.6	42.6*	63.0*
CCOc1ncccc1C(=O)Nc1ccc2c(C)cc(=O)oc2c1	1.2	21.9*	5.8	6.7	-4.4	-7.4
Clc1ccc(OCCn2ccnc2)c(Br)c1	-0.3	27.0*	0.3	1.0	8.0	-11.5
C=CCNC(=S)Nc1ccccc1-c1nnc2n1CCCCC2	0.8	-16.0	-16.4	4.3	30.4*	-8.8
COc1ccc(CNC(=O)C2CCCN2C(=O)Nc2cccc(Cl)c2)cc1 (centres undefined)	0.4	-3.8	-2.6	-5.7	0.2	0.7
Cc1cc(C)n(-c2ncc3c(n2)N(CCO)CCOC3=O)n1	7.4	-11.1	-4.9	3.6	19.7	-3.5
OC[C@@H]1CN(Cc2ccccc2)C[C@H](n2cnc3c(NC4CC4)ncnc32)O1	0.8	-2.1	4.2	-4.6	6.6	-0.2
CC(NC(=O)COC(=O)c1ccc([N+](=O)[O-])s1)c1ccccc1 (centres undefined)	1.8	32.1*	12.4	-0.6	9.0	1.2
COc1ccc(C(CC(=O)N2CCN(c3ccccc3)CC2)c2c(OC)cc(OC)c3ccc(=O)oc23)cc1 (centres undefined)	5.2	-3.2	-1.6	2.0	12.5	-8.9
COc1ccc(C)cc1S(=O)(=O)N1CCN(C(=O)c2ncoc2-c2ccc(C)cc2)CC1	9.3	-7.7	-3.6	-0.2	11.4	-5.3
O=C(Nc1ccccc1C(=O)O)c1cc(S(=O)(=O)N2CCCCCC2)ccc1Cl	-2.0	5.9	15.0	-0.8	-7.3	0.4
CC(C)C[C@H]1CNC(=S)N1CC1CCN(CCC23CC4CC(CC(C4)C2)C3)CC1	3.1	-19.5	-16.1	66.6*	49.2*	-3.4
CC(=NNc1nc2ccccc2s1)c1ccncn1	23.0	-0.5	-2.4	58.2*	15.4	13.7
Cc1cc(C)cc(NC(=O)c2nnn(Cc3cc(C)ccc3C)c2N)c1	32.4*	-5.2	-10.0	14.7	16.5	28.1*
O=C(NNc1ccnc2cc(Cl)ccc12)C1CCCCC1	10.4	-23.7	-4.9	11.5	31.4*	4.6
NS(=O)(=O)c1ccc(CCNC(=O)C(=O)c2cn(CC(=O)N3CCCC3)c3ccccc23)cc1	1.2	-1.4	-2.7	-3.4	-7.0	-1.0
Cc1ccc(Cn2ccc(=O)c(OCc3ccccc3)c2C)cc1	4.2	22.5*	2.0	-4.8	-1.6	3.8
CCC(c1nnc(SCC(=O)Nc2c(F)cccc2F)n1Cc1ccccc1)N(C)C (centres undefined)	0.8	0.7	-1.5	-4.6	-2.0	-2.4
O=C(CCc1nnc2n(Cc3ccc(F)cc3)c(=O)c3ccccc3n12)NCCCN1CCOCC1	13.0	-4.3	-1.4	8.2	7.5	-2.3
O=c1[nH]c(C2CCN(S(=O)(=O)c3ccccc3)CC2)nc2c1nnn2Cc1cccc(Cl)c1	0.5	-0.2	-21.8	83.3*	1.5	-6.9
Cc1ccccc1CC1(CO)CCCN(C(=O)c2ccoc2)C1 (centres undefined)	1.6	-1.4	0.5	-7.2	10.4	1.9
SMILES	CHRM4 agonist	M5 PAM	CHRM4 PAM	CHRM4 antagonist	CHRM5 antagonist	M5 ag
Cc1cccc(-n2ncc3c(N4CCOCC4)ncnc32)c1	6.4	-0.5	7.0	-10.6	-3.9	3.1
CC1CCc2c(sc(/N=C/N(C)C)c2C#N)C1 (centres undefined)	-0.1	20.3*	2.5	-3.3	-10.2	-5.6
CN(C)S(=O)(=O)c1cccc(C(=O)OCC(=O)c2c(N)n(C)c(=O)n(C)c2=O)c1	4.0	-1.7	2.4	-8.5	5.8	-1.4
C[C@@H](NC(=O)c1nc[nH]c1C(=O)NCC(=O)OCc1ccccc1)c1ccccc1	24.7	-34.7	-11.1	19.6	27.8*	-3.7
CCOc1ccc(NC(=NCc2ccc3c(c2)OCO3)SC2CC(=O)N(c3ccc(OCC)cc3)C2=O)cc1 (centres undefined)	0.3	18.6*	8.0	-0.5	-9.9	-4.4
CCOc1cc(C(=O)Nc2ccc(N3CCN(C(C)=O)CC3)cc2)cc(OCC)c1OCC	0.9	18.1*	1.3	-5.2	-8.3	4.1
C(#Cc1ccccc1)C[N+]1(CC#Cc2cccc3ccccc23)CCCC1	0.7	-19.9	-13.7	5.3	29.3*	-9.9
CCOCCCNC(=O)C(c1ccc(C)cc1)N(Cc1cccs1)C(=O)c1ccccc1O (centres undefined)	13.3	-9.6	-2.2	-17.8	3.7	-0.5
CS(=O)(=O)N1CCCC(C(=O)Nc2cccc(F)c2)C1 (centres undefined)	1.1	18.3*	-1.1	-14.8	-5.3	6.0
O=S(=O)(NCC(c1ccccc1)N1CCNCC1)c1ccc(Cl)cc1 (centres undefined)	5.6	-2.6	-3.4	14.6	2.8	-6.4
O=C(COC(=O)Cc1ccc(F)cc1)Nc1ccc(Cl)cn1	-0.1	1.2	0.6	-4.5	-4.1	-1.2
O=c1c(C(c2ccccc2)c2c(O)sc3ccccc3c2=O)c(O)sc2ccccc12	3.0	-7.8	-0.8	5.1	4.0	3.0
CC(=O)N1CCN(C(=O)COc2ccc(N(C)S(=O)(=O)c3cccs3)cc2)CC1	2.2	20.2*	17.6	-22.4	-1.4	-1.1
CC(=O)/C(C(=N)N1CCN(C(c2ccccc2)c2ccccc2)CC1)=C(\C)O	2.4	-19.9	-24.6	91.4*	83.4*	-7.6
COc1ccc(NC(=O)c2cccc(OC(F)F)c2)cc1Cl	7.7	-7.1	-3.7	0.5	-9.5	1.1
CN(C)CCCN1c2ccccc2CCc2ccc(Cl)cc21	4.8	-19.1	-16.7	72.2*	92.0*	0.0
CCOC(=O)C1C(=O)C=C(/C=C/c2ccc(N(C)C)cc2)CC1c1ccccc1 (centres undefined)	13.7	-9.2	-12.2	13.1	19.7	28.6*

Bioassay records as filed in PubChem.
